From ChEMBL document CHEMBL4049418, “6-OH-Phenanthroquinolizidine Alkaloid and Its Derivatives Exert Potent Anticancer Activity by Delaying S Phase Progression” (J Med Chem, 2017)
Active and inactive are the calls of the source. No cut-off for these calls is given here.

Experiments:
Assay type in all cases: functional
Bel-7402 [1] = test: Cell cycle arrest in human Bel7402 cells assessed as delay in progression of S-phase to G2-phase at 0.1 to 1 uM pre-treated with aphidicolin for 16 hrs followed by compound addition measured up to 24 hrs by propidium iodide staining-based flow cytometric method
Summary of the method: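 Exponentially growing cells synchronized in early S phase with 0.2 μg/mL aphidicolin for 16 h. Cells released into fresh medium with or without compound for set times. Ethanol-fixed, stained with PI/RNase, and cell cycle distribution read by flow cytometry. Representative of three independent experiments.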

KB-V1 = test: Growth inhibition of human KBV1 cells after 8 days by methylene blue-staining based spectrophotometry; conditions: KB-V1, 192 h
Bel-7402 [2] = test: Inhibition of DNA synthesis in human Bel7402 cells assessed as BrdU incorporation at 1 uM preincubated for 1 hr followed by BrdU addition for 30 mins by FITC/propidium iodide staining based flow cytometry (reference value: 35.5%); design: scale not given: the % may be the effect or the level left
Summary of the method: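 BEL-7402 cells (3 × 10⁵ per well) exposed to compounds 1 h, then labeled with 10 μM BrdU for 30 min; trypsinized, fixed in 70% ethanol at −20 °C ≥1 h, 2 N HCl 20 min, neutralized with 0.1 M borate, stained with anti-BrdU-FITC plus PI 30 min; BrdU-positive cells quantified by flow cytometry; three independent experiments, mean + SD.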

With `COc1cc2c3c(c4cc(OC)c(OC)cc4c2cc1OC)[C@H](O)[C@@H]1CCCN1C3` the Activity (Bel-7402 [1]) was “Active”, the GI50 (KB-V1) was 30 nM and the Activity (Bel-7402 [2]) was 8.01%.
